Assay [1] has as its system Bacillus subtilis. Briefly: Antibacterial activity against Bacillus subtilis MTCC 441 at 1 ug/ml after 24 hrs by cup-plate method. It counts as functional, organism-based. The essentials:
(§1)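 Cup-plate diffusion in nutrient agar, incubated 24 h at 37 °C. Compounds dissolved in DMF and tested at the single concentration given in the line. DMF served as the solvent control and ciprofloxacin as the reference standard. Read-out is the zone of inhibition diameter in mm.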

In assay [2] the test system is Bacillus subtilis. Description: Antibacterial activity against Bacillus subtilis MTCC 441 at 10 ug/ml after 24 hrs by cup-plate method. Type of assay: functional, organism-based. The essentials:
as §1

Assay [3] relates to Bacillus subtilis. Description: Antibacterial activity against Bacillus subtilis MTCC 441 at 100 ug/ml after 24 hrs by cup-plate method relative to ciprofloxacin. Type of assay: functional, organism-based.
The subject of assay [4] is Bacillus subtilis. Briefly: Antibacterial activity against Bacillus subtilis MTCC 441 at 500 ug/ml after 24 hrs by cup-plate method. Type of assay: functional, organism-based. The procedure, abridged:
as §1

Assay [5] has as its system Bacillus subtilis. Briefly: Antibacterial activity against Bacillus subtilis MTCC 441 after 24 hrs. The settings on record: MTCC 441, 24 h. It counts as functional. The essentials:
(§2)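 MIC was taken as the lowest concentration giving 100% growth inhibition relative to a drug-free control, after 24 h at 37 °C in nutrient agar. Compounds were dissolved in DMF, and ciprofloxacin was the reference.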

For assay [6], the system named is Bacillus subtilis. Description: Antibacterial activity against Bacillus subtilis MTCC 441 at 200 ug/ml after 24 hrs by cup-plate method. It counts as functional, organism-based. The procedure, abridged:
as §1

Assay [7] relates to Escherichia coli. Briefly: Antibacterial activity against Escherichia coli MTCC 443 at 1 ug/ml after 24 hrs by cup-plate method. Type of assay: functional, organism-based. The procedure, abridged:
as §1

In assay [8] the test system is Escherichia coli. Briefly: Antibacterial activity against Escherichia coli MTCC 443 at 10 ug/ml after 24 hrs by cup-plate method relative to ciprofloxacin. It counts as functional, organism-based.
In assay [9] the test system is Escherichia coli. Description: Antibacterial activity against Escherichia coli MTCC 443 at 100 ug/ml after 24 hrs by cup-plate method relative to ciprofloxacin. It counts as functional, organism-based.
For assay [10], the system named is Escherichia coli. Briefly: Antibacterial activity against Escherichia coli MTCC 443 at 200 ug/ml after 24 hrs by cup-plate method. Type of assay: functional, organism-based. The essentials:
as §1

The test system of assay [11] is Escherichia coli. Description: Antibacterial activity against Escherichia coli MTCC 443 at 500 ug/ml after 24 hrs by cup-plate method. It counts as functional, organism-based. The procedure, abridged: as §1
Assay [12] relates to Escherichia coli. Description: Antibacterial activity against Escherichia coli MTCC 443 after 24 hrs. It counts as functional. The settings on record: MTCC 443, 24 h. The essentials:
as §2

The subject of assay [13] is Streptomyces griseus. Description: Antibacterial activity against Streptomyces griseus MTCC 1540 at 1 ug/ml after 24 hrs by cup-plate method. It counts as functional, organism-based. The procedure, abridged: as §1
For assay [14], the system named is Streptomyces griseus. Description: Antibacterial activity against Streptomyces griseus MTCC 1540 at 10 ug/ml after 24 hrs by cup-plate method. Type of assay: functional, organism-based. The essentials:
as §1

The test system of assay [15] is Streptomyces griseus. Description: Antibacterial activity against Streptomyces griseus MTCC 1540 at 100 ug/ml after 24 hrs by cup-plate method relative to ciprofloxacin. Type of assay: functional, organism-based.
In assay [16] the test system is Streptomyces griseus. Briefly: Antibacterial activity against Streptomyces griseus MTCC 1540 at 200 ug/ml after 24 hrs by cup-plate method. Type of assay: functional, organism-based. The essentials:
as §1

The test system of assay [17] is Streptomyces griseus. Description: Antibacterial activity against Streptomyces griseus MTCC 1540 at 500 ug/ml after 24 hrs by cup-plate method. Type of assay: functional, organism-based. The procedure, abridged:
as §1

The subject of assay [18] is Streptomyces griseus. Description: Antibacterial activity against Streptomyces griseus MTCC 1540 after 24 hrs. The settings on record: MTCC 1540, 24 h. It counts as functional. The essentials: as §2
Assay [19] deals with Candida albicans. Briefly: Antifungal activity against Candida albicans MTCC 227 at 30 ug/ml after 48 hrs by cup-plate method. It counts as functional. The settings on record: MTCC 227, 48 h, read-out: DIZ. The procedure, abridged:
(§3)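 Cup-plate diffusion on Sabouraud's dextrose agar, incubated 48 h at 28 °C. Compounds in DMF, which also served as the control, with fluconazole as the reference standard.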

In assay [20] the test system is Aspergillus niger. Briefly: Antifungal activity against Aspergillus niger MTCC 282 at 30 ug/ml after 48 hrs by cup-plate method. It counts as functional. The conditions noted are these: MTCC 282, 48 h, read-out: DIZ. The essentials:
as §3

For assay [21], the system named is Bacillus subtilis. Description: Antibacterial activity against Bacillus subtilis MTCC 441 at 10 ug/ml after 24 hrs by cup-plate method relative to ciprofloxacin. Type of assay: functional, organism-based.
Assay [22] relates to Bacillus subtilis. Description: Antibacterial activity against Bacillus subtilis MTCC 441 at 100 ug/ml after 24 hrs by cup-plate method. It counts as functional, organism-based. The essentials:
as §1

Assay [23] has as its system Streptomyces griseus. Briefly: Antibacterial activity against Streptomyces griseus MTCC 1540 at 10 ug/ml after 24 hrs by cup-plate method relative to ciprofloxacin. It counts as functional, organism-based.
Assay [24] deals with Streptomyces griseus. Briefly: Antibacterial activity against Streptomyces griseus MTCC 1540 at 100 ug/ml after 24 hrs by cup-plate method. Type of assay: functional, organism-based. The procedure, abridged: as §1
Assay [25] concerns Escherichia coli. Description: Antibacterial activity against Escherichia coli MTCC 443 at 100 ug/ml after 24 hrs by cup-plate method. It counts as functional, organism-based. The essentials: as §1
Assay [26] deals with Escherichia coli. Description: Antibacterial activity against Escherichia coli MTCC 443 at 10 ug/ml after 24 hrs by cup-plate method. It counts as functional, organism-based. The essentials:
as §1

Assay [27] has as its system Bacillus subtilis. Description: Antibacterial activity against Bacillus subtilis MTCC 441 at 200 ug/ml after 24 hrs by cup-plate method relative to ciprofloxacin. Type of assay: functional, organism-based.

SMILES strings stand for the structures. In brackets after ≈: the same amount, converted by molar mass. Activity calls are given as the source filed them.

The MIC is the smallest concentration in the dilution series that meets the test's criterion for growth inhibition. A lower MIC goes with inhibition by little substance.

Consider `O=[N+]([O-])c1cccc(/C=N/n2c(S)nnc2CCNc2nc3ccccc3s2)c1`, for which the result in assay [1], in assay [2], in assay [7], in assay [8], in assay [9] and in [13] was inactive. Also, in assay [14], the outcome was inactive. Further, the result in [3], in assay [4], in assay [6], in assay [10], in [11] and in assay [15] was Active. Further, the result in assay [16] and in assay [17] was Active. Moreover, the MIC in assay [5], in assay [12] and in [18] was 200 µg/mL (≈ 470 µM) throughout. The figures for the zone of inhibition at 30 µg/mL in [19] and in assay [20] were 10 mm and below 10 mm, respectively.

On to `Oc1ccc(/C=N/n2c(S)nnc2CCNc2nc3ccccc3s2)cc1`, for which the result in assay [1], in assay [21], in assay [7], in assay [8], in assay [13] and in assay [23] was inactive. Moreover, the result in assay [22], in assay [4], in [6], in [9], in assay [10] and in assay [11] was Active. Besides, the result in [24], in assay [16] and in assay [17] was Active. Besides, the results for the MIC in [5], in assay [12] and in assay [18] were 100 µg/mL (≈ 252 µM), 200 µg/mL (≈ 504 µM) and 100 µg/mL (≈ 252 µM), respectively. Moreover, the zone of inhibition at 30 µg/mL in assay [19] was 22 mm; in [20], 10 mm.

Regarding `Sc1nnc(CCNc2nc3ccccc3s2)n1/N=C/c1ccccc1Cl`, the outcome in assay [1], in assay [3], in assay [7], in [13] and in assay [24] was inactive. For the same compound, the outcome in assay [21], in assay [4], in assay [6], in assay [8], in assay [9] and in assay [10] was Active. Further, the result in assay [11], in [23], in assay [16] and in assay [17] was Active. Further, the MIC in assay [5], in assay [12] and in assay [18] was 200 µg/mL (≈ 482 µM) in each case. Besides, the zone of inhibition at 30 µg/mL in assay [19] was determined as 22 mm; in assay [20], 16 mm.

For the compound `OC(Cn1cncn1)(Cn1cncn1)c1ccc(F)cc1F` [FLUCONAZOLE], the zone of inhibition at 30 µg/mL in assay [19] and in [20] was 22 mm each time.

`CN(C)c1ccc(/C=N/n2c(S)nnc2CCNc2nc3ccccc3s2)cc1`: the outcome in assay [1], in assay [21], in assay [7], in assay [13] and in assay [14] was inactive. In addition, the result in assay [22], in assay [4], in [6], in assay [8], in assay [25] and in assay [10] was Active. Moreover, the result in assay [11], in assay [24], in assay [16] and in assay [17] was Active. Further, the MIC in assay [5], in [12] and in [18] was 100 µg/mL (≈ 236 µM) in each case. The zone of inhibition at 30 µg/mL came out at 16 mm in [19] and 10 mm in assay [20].

For the compound `O=C(O)c1cn(C2CC2)c2cc(N3CCNCC3)c(F)cc2c1=O` [CIPROFLOXACIN], the outcome in assay [1], in [7] and in assay [13] was inactive. Also, the outcome in assay [2], in assay [22], in [4], in [6], in assay [26] and in assay [25] was Active. Moreover, the outcome in assay [10], in [11], in [14], in assay [24], in assay [16] and in [17] was Active. Also, the MIC in [5] and in assay [18] was 10 µg/mL (≈ 30.2 µM) throughout.

With `O=[N+]([O-])c1ccccc1/C=N/n1c(S)nnc1CCNc1nc2ccccc2s1`, the outcome in [1], in [21], in [7], in [26], in [13] and in assay [23] was inactive. Further, the outcome in assay [3], in assay [4], in assay [6], in assay [9], in [10] and in assay [11] was Active. In addition, the outcome in [15], in [16] and in assay [17] was Active. Moreover, the MIC in assay [5], in assay [12] and in assay [18] was 200 µg/mL (≈ 470 µM) each time. Besides, the values for the zone of inhibition at 30 µg/mL in [19] and in assay [20] were below 10 mm and 10 mm, respectively.

Turning to `COc1ccc(/C=N/n2c(S)nnc2CCNc2nc3ccccc3s2)cc1OC`, the result in assay [1], in assay [2], in assay [3], in assay [7], in assay [26] and in assay [13] was inactive. For the same compound, in assay [14], the result was inactive. Besides, the outcome in assay [4], in assay [25], in assay [10], in [11], in [24] and in [16] was Active. Further, the result in assay [17] was Active. The MIC was determined as 500 µg/mL (≈ 1130 µM) in [5], 100 µg/mL (≈ 227 µM) in [12] and 100 µg/mL (≈ 227 µM) in [18]. Besides, in [27], the outcome was Active. The zone of inhibition at 30 µg/mL in assay [19] and in [20] was 22 mm in each case.

Values taken from ChEMBL document CHEMBL1177873, “Synthesis and evaluation of some new benzothiazole derivatives as potential antimicrobial agents” (Eur J Med Chem, 2010).
